Screens deposited in PubChem by The Scripps Research Institute Molecular Screening Center.
OX1R antag-1: antagonists of human orexin 1 receptor (OX1R). AID 485270, 2010. actives 1.8% (n = 330,000). Orexin/Hypocretin receptor type 1 (Homo sapiens), O43613. OX1R-expressing cells, FRET antagonist read-out. inhibition, % at 6.6 µM; in the data active means inhibition mostly above about 38%, no sharp cut-off; inactive means mostly below about 40%
Target sequence (O43613 whole entry, looked up): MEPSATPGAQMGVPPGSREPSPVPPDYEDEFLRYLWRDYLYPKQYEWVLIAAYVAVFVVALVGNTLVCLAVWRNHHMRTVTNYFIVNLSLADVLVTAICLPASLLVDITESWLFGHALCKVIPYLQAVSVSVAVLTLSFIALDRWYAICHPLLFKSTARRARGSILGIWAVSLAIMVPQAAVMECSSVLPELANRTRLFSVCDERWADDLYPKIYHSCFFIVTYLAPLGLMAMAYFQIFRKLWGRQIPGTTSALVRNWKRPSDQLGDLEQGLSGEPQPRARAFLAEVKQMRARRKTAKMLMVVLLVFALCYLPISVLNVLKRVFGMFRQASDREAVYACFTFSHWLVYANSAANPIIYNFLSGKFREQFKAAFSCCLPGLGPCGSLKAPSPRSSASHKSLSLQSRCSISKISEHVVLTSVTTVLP
GPR7 antagonist: GPR7 receptor antagonists, primary screen, cell-based, fluorescence, single concentration; Neuropeptides B/W receptor type 1 (Homo sapiens), P48145; GPR7-expressing cells, fluorescence antagonist assay; inhibition, % at 4.4 µM; actives 1.1% (n = 290,000); in the data active means inhibition above about 16%, passing the limit was not always enough;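 further: cells stimulated with the agonist NPW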
GalR3 antagonist: GalR3 antagonists in HEK293 cells, primary screen, cell-based, fluorescence readout. HEK293 GalR3-CNG cAMP membrane potential fluorescence; galR3 body fused to GalR1 C-terminus. AID 651719, 2012. inhibition, % at 3 µM. Galanin receptor type 3 (Homo sapiens), O60755. actives 0.44% (n = 360,000);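 active means inhibition above the screen-wide average plus 3 SD, cut at about 13% in these data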;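 further: forskolin and galanin both at EC90 stimulate the cells; cAMP rise reported by CNG channel membrane potential dye signal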
CHO parental Ca: ATP-evoked calcium signal inhibitors, parental CHO, primary screen, counter-screen for OX1R antagonist project, cell-based, fluorescence, Fluo-8 calcium dye; parental CHO-K1, ATP-induced calcium, Fluo-8 fluorescence; inhibition, % at 5.6 µM; actives 0.63% (n = 330,000); AID 463079, 2010;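 active means inhibition above that plate's mean sample inhibition plus 3 SD, cut at about 26% in these data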
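Material: Parental CHO cells | Reagent: ATP | Compound dosing: Single nominal dose of 5.6 µM per compound | Detection: Intracellular calcium via Fluo-8 no-wash fluorescent dye | Read-out: % inhibition of ATP-induced calcium mobilization | Benchmarks: Low control ATP plus DMSO, high control DMSO only | Replicates: Singlicate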
OX1R antag-2: OX1R (HCRTR1) antagonists, primary screen, fluorescence, CHO/OX1R cells, Fluo-8 calcium, orexin A. Orexin/Hypocretin receptor type 1 (Homo sapiens), O43613. Fluo-8 calcium fluorescence. inhibition, % at 5 µM. actives 0.43% (n = 330,000);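 active means inhibition above its plate's threshold, mean inhibition of all tested compounds on the plate plus 3 SD, cut at about 37% in these data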
OX1R HTRF confirm: OX1R (HCRTR1) antagonists, confirmation, cell-based, HTRF. shares compounds with OX1R antag-1. AID 492964, 2010. OX1R-expressing cells, HTRF antagonist assay. actives 49% (n = 1,800). inhibition, % at 6.6 µM; in the data active means inhibition above about 55%;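 further: CHO cells expressing OX1R stimulated with orexin A at about EC80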
CHO-K1 HTRF: signal inhibition in parental CHO-K1 cells, counter-screen for OX1R antagonist project, cell-based, HTRF. shares compounds with OX1R antag-1. HTRF counterscreen. inhibition, % at 6.6 µM. actives 48% (n = 1,800); in the data active means inhibition above about 17%
Each line names hits and unclear results; the compound was inactive in the other large screens (follow-up assays come after a bar, where shown). Most compounds without a hit are left out; they make up all but 3.1% or so of the library.

O=C(O)c1ccc(Nc2cc(Cl)c3nonc3c2[N+](=O)[O-])cc1	OX1R antag-1 96 | OX1R HTRF confirm 62 | CHO-K1 HTRF 98
O=C(Nc1cccc2ccccc12)c1ccc([N+](=O)[O-])s1	none
COc1ccc(C=O)cc1OS(=O)(=O)c1ccc(NC(C)=O)cc1	none
O=C1C2C(C(=O)N1/N=C/c1ccc([N+](=O)[O-])o1)C1C=CC2C12CC2 (centres undefined)	OX1R antag-1 80.3 | OX1R HTRF confirm inactive | CHO-K1 HTRF 59.2
CC(C)c1ccc(NC(=O)CCCN2C(=S)NC(C)(C)CC2C)cc1 (centres undefined)	OX1R antag-1 99.5 | OX1R HTRF confirm inactive | CHO-K1 HTRF inactive
O=C(NCCc1nnc2ccc(NCCCN3CCOCC3)nn12)c1ccccc1	none
Cc1ccsc1C(=O)Nc1ccc(O)c(-c2nc3ccccc3s2)c1	OX1R antag-1 80.7 | OX1R HTRF confirm 73.4 | CHO-K1 HTRF inactive
O=[n+]1cc(-c2cc3ccccc3o2)n([O-])c2c1CCCC2	OX1R antag-1 89.1 (no result: GPR7 antagonist) | OX1R HTRF confirm inactive | CHO-K1 HTRF 43.8
CCn1cnc2cc(NC(=O)c3ccco3)ccc21	none
OCCCc1nc2ccccc2n1CCOc1ccccc1	none
Cn1c(=O)c2[nH]c(Cc3cccc4ccccc34)nc2n(C)c1=O	none (no result: OX1R antag-1, GPR7 antagonist, CHO parental Ca, OX1R antag-2)
O=C(CN(CC1CCCO1)C(=O)CNS(=O)(=O)c1ccc(Cl)cc1)NC1CCCCC1 (centres undefined)	none
COc1ccc(/C=C/c2ccc3ccccc3[n+]2C)cc1OC	OX1R antag-1 78.3 (no result: GalR3 antagonist) | OX1R HTRF confirm 70.0 | CHO-K1 HTRF 85.6
COC(=O)c1cccc(CSc2nc(-c3ccccc3)c(C#N)c(=O)[nH]2)c1	none
O=C(c1ccsc1)N1CCCC(N2CCOCC2)C1 (centres undefined)	none
CC(=O)c1cccc(NC(=O)CCNS(=O)(=O)c2cccc3nonc23)c1	OX1R antag-1 97.4 | OX1R HTRF confirm inactive | CHO-K1 HTRF 22.8
O=S(=O)(Cc1ccccc1)NCc1cccnc1	none
COCCn1c(SCC(=O)Nc2nc3ccccc3s2)nnc1-c1ccoc1C	OX1R antag-1 81.2 | OX1R HTRF confirm inactive | CHO-K1 HTRF inactive
COc1ccc(Cl)cc1C(=O)Nc1ccc(Br)c(C)n1	none
O=C(NCc1ccccn1)[C@@H]1CCCN1C(=O)[C@@H]1CCCN1C(=O)c1ccc(Cl)cc1	none (no result: OX1R antag-1, GPR7 antagonist, CHO parental Ca, OX1R antag-2)
COc1ccc(NC(=O)c2nnn(CC(=O)Nc3ccc4c(c3)OCO4)c2N)c(OC)c1	none
Nc1nc2ccccc2n1/N=C/c1ccc([N+](=O)[O-])s1	OX1R antag-1 78.1 | OX1R HTRF confirm inactive | CHO-K1 HTRF 26.9
O=C(NCCO)c1ccc2c(c1)S(=O)(=O)c1ccccc1C2=O	OX1R antag-1 107.9 | OX1R HTRF confirm 64.7 | CHO-K1 HTRF 67.2
CCN(CC)CCCNC1=C(Cl)C(=O)c2ccccc2C1=O	OX1R antag-1 85.6 | OX1R HTRF confirm 87.5 | CHO-K1 HTRF 113.2
O=C(COc1ncnc2cc([N+](=O)[O-])ccc12)NCc1ccc2c(c1)OCO2	OX1R antag-1 80.7 | OX1R HTRF confirm inactive | CHO-K1 HTRF 44.9
CN1CCc2c(sc(NC(=O)c3ccc([N+](=O)[O-])o3)c2C(N)=O)C1	OX1R antag-1 90.4 | OX1R HTRF confirm inactive | CHO-K1 HTRF 31.2
COCCCNC(=O)CN1C(=O)/C(=C\c2ccc(C)cc2)Sc2ccccc21	OX1R antag-1 77.7 | OX1R HTRF confirm inactive | CHO-K1 HTRF inactive
Cc1ccnc(-n2c(CCN3C(=O)c4ccccc4C3=O)nc3ccccc3c2=O)c1	none
O=C1/C(=N\S(=O)(=O)c2cccs2)C([n+]2ccc(CCCc3ccccc3)cc2)=C([O-])c2ccccc21	none
N#Cc1ccc(N2CCN(C(=O)c3cccs3)CC2)c(F)c1	none
CCCCn1c(=O)nc2n(-c3ccccc3)c3ccccc3cc-2c1=O	none
